Among the data in ChEMBL document CHEMBL3112476, “Inhibition of IκB kinase-β and IκB kinase-α by heterocyclic adamantyl arotinoids” (Bioorg Med Chem, 2014) are Activity and max activation values, retold here.

The target in assay [1] is T1, Retinoic acid receptor RXR-alpha (Homo sapiens) (UniProt P19793).
T1 sequence (whole entry): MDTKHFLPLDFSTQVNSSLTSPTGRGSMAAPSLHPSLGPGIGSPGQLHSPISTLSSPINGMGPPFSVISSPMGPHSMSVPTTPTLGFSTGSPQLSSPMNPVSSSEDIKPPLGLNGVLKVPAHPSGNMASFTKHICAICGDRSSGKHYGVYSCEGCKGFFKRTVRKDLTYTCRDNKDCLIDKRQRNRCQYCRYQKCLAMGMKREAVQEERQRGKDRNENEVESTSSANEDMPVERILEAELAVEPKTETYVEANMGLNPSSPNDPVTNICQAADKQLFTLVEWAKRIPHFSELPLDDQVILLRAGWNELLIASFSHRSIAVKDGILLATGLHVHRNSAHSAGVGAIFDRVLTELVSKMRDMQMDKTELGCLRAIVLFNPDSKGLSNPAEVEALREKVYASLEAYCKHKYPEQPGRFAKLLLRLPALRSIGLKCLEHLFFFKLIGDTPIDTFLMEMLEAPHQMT
Put plainly: Agonist activity at recombinant GST-tagged RXRalpha LBD (unknown origin) assessed as induction of fluorescein labeled D22 coactivator recruitment after 4 hrs by TR-FRET assay. The essentials:
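5 nM GST-RXRα LBD was incubated with 150 nM fluorescein-D22 peptide at room temperature in Hepes pH 7.4 binding buffer (≤1% DMSO), with 2 nM Tb-anti-GST antibody. The 520/495 nm TR-FRET ratio was read after 4 h and reported as Delta F% relative to samples lacking receptor.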
For orientation: In TR-FRET formats the signal depends on donor and acceptor labels being close together.

For assay [2], the target named is T1, Retinoic acid receptor RXR-alpha (Homo sapiens). Put plainly: Agonist activity at recombinant GST-tagged RXRalpha LBD (unknown origin) assessed as induction of biotinylated SRC-1-676-700 coactivator recruitment after 4 hrs by TR-FRET assay. A digest of the protocol:
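5 nM GST-RXRα LBD was incubated with 150 nM biotin-SRC-1 676-700 peptide at room temperature in binding buffer (25 mM Hepes pH 7.4, 100 mM NaCl, 0.025% BSA, 5% glycerol, 0.005% Tween-20, 2.5 mM DTT; ≤1% DMSO). Detection used 2 nM Eu-anti-GST plus 37.5 nM streptavidin-allophycocyanin. The 665/615 nm ratio was read at 4 h and expressed as Delta F% versus no-receptor control.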

The target is the same in assay [3]. Kind of assay: Agonist activity at Gal4-fused RXRalpha (unknown origin) transfected in HEK293 cells assessed as induction of transcriptional activity at 4 uM after 24 hrs by luciferase/beta-galactosidase reporter gene assay relative to CD3254. The assay is classed as cell-based. The essentials:
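Gal4-RARα or Gal4-RXRα (10 ng) plus 2 ng β-galactosidase vector, calcium phosphate transfection into HEK-293 cells carrying a 5×UAS luciferase reporter. After 16 h, cells were washed and given 5% charcoal-treated FBS medium, then rested 2 h. Stimulation was with 4 µM compound or 0.1% DMSO; controls were 1 µM atRA (RARα) or 1 µM CD3254 (RXRα). Harvest was at 6 h (RARα) or 24 h (RXRα). Luciferase/β-gal ratio was expressed as fold over unstimulated cells. Data: 2 experiments, triplicate.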

As for `COCCOCOc1cc(C)c(-c2ccc3cc(C(=O)O)ccc3c2Cl)cc1C12CC3CC(CC(C3)C1)C2`, the Activity entry in assay [1] and in assay [2] was “Dose-dependent effect” throughout. Consider `COCCOCOc1ccc(-c2ncc(-c3ccc(C(=O)O)cc3)s2)cc1C12CC3CC(CC(C3)C1)C2`, for which the max activation in assay [3] is 21%. Turning to `COCCOCOc1cc(C)c(-c2ccc(CC(=O)O)cc2Cl)cc1C12CC3CC(CC(C3)C1)C2`, the Activity result in assay [1] and in assay [2] was “Dose-dependent effect” each time. Take `COCCOCOc1cc(C)c(-c2ccc(/C=C/C(=O)O)cc2Cl)cc1C12CC3CC(CC(C3)C1)C2`: the Activity entry in assay [1] and in assay [2] was “Dose-dependent effect” each time. In the case of `Cc1cc(O)c(C23CC4CC(CC(C4)C2)C3)cc1-c1ccc(/C=C/C(=O)O)cc1Cl`, the Activity entry in assay [1] and in assay [2] was “Dose-dependent effect” in each case.
